Reference: ChEMBL document CHEMBL1148409, “In vitro structure-activity relationship and in vivo studies for a novel class of cyclooxygenase-2 inhibitors: 5-aryl-2,2-dialkyl-4-phenyl-3(2H)furanone derivatives” (J Med Chem, 2004)

What was measured:
[1] = biological target: T1, Prostaglandin G/H synthase 1 (Mus musculus, UniProt P22437); assay: In vitro inhibitory activity against prostaglandin G/H synthase 1 using mouse peritoneal macrophage method
T1 sequence (P22437 whole entry): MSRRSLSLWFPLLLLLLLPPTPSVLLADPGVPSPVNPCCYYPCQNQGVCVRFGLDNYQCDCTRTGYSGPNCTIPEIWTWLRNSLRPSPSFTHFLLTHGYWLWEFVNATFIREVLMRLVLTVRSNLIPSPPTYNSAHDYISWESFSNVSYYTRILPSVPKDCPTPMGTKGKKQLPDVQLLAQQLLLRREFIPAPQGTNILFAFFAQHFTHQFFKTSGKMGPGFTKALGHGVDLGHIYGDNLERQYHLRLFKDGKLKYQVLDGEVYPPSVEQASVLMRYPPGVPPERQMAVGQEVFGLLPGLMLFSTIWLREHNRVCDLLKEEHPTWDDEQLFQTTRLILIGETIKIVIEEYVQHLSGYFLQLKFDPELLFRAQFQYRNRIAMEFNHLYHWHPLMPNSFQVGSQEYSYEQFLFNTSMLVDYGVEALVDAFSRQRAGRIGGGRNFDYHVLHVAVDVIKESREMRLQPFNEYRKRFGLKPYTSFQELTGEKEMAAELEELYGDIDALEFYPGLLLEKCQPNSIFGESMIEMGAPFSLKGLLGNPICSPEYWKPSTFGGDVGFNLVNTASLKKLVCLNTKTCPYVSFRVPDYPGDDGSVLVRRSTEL
How it was run: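 Freshly harvested mouse peritoneal macrophages were the enzyme source. Cells were preincubated 10 min at 37 °C with inhibitor in DMSO, then stimulated with calcium ionophore A23187 for 10 min. The reaction was stopped with indomethacin in 0.1% BSA buffer and centrifuged, and supernatant TXB₂ was measured by ELISA.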

[2] = biological target: T2, Prostaglandin G/H synthase 2 (Mus musculus, UniProt Q05769); assay: In vitro inhibitory activity against prostaglandin G/H synthase 2 using mouse peritoneal macrophage method
T2 sequence (Q05769 whole entry): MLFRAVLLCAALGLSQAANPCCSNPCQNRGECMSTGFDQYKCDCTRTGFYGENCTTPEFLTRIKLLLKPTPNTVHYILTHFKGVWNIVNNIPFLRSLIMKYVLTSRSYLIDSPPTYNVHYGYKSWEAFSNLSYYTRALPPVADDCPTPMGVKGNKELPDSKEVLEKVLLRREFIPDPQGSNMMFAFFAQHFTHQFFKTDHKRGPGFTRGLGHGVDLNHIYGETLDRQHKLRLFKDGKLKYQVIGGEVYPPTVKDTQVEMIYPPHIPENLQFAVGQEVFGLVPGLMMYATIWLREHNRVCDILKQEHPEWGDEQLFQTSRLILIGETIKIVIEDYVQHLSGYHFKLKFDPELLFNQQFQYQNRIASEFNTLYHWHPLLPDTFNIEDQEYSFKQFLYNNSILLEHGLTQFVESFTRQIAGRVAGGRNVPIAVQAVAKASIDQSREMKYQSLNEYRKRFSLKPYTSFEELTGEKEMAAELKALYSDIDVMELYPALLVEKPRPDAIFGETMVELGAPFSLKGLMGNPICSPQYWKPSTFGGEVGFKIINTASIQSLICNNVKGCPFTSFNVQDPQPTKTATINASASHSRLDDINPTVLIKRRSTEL

Rattus norvegicus [3] = assay: Inhibition of carrageenan-induced rat foot oedema following 3 mg/kg administration.; type: functional
How it was run: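 Male SD rats (160 ~ 190 g) were fasted overnight and given compound in 1% methylcellulose by oral gavage, at least 5 animals per group. One hour later, 0.05 mL of 1% carrageenan in saline was injected subplantar into the right hindpaw. Paw swelling was measured by plethysmometer 4 h after dosing and expressed as % inhibition.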

Rattus norvegicus [4] = assay: Antiinflammatory activity was determined by measuring adjuvant-induced arthritis in rats using therapeutic method; dose administered daily once; type: functional
How it was run: (§1)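 Therapeutic adjuvant arthritis in male SD rats (160 ~ 190 g). On day 0, 0.1 mL of 1% heat-killed M. butyricum in incomplete Freund's adjuvant was injected subplantar into the right hindpaw. On day 14, rats with left hindpaw swelling over 0.37 mL were selected and randomized. Daily treatment ran from day 14 to day 22, and % inhibition was taken from day-22 foot volumes.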

Rattus norvegicus [5] = assay: Antiinflammatory activity was determined by measuring adjuvant-induced arthritis in rats using preventive method; Range is 0.1~0.2 (dose administered daily twice); type: functional
How it was run: (§2)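 Preventive adjuvant arthritis in male Lewis rats (200 ~ 210 g), 10 per group. On day 0, 0.1 mL of 1% heat-killed M. butyricum in incomplete Freund's adjuvant was injected subplantar into the right hindpaw. Oral gavage dosing ran from day -1 to day 16. Left hindpaw volume was measured by plethysmometer on day 17, and % inhibition versus control was calculated.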

Rattus norvegicus [6] = assay: Ability of compound to cause gastric ulcerogenicity was determined in rats at 30 mg/kg when administered daily once; type: functional, Stomach
How it was run: (§3)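 Male SD rats (130 ~ 140 g) were dosed by oral gavage for 7 days, with compound suspended in 1% methylcellulose. Rats were fasted overnight before necropsy and killed 4 h after the last dose. Stomachs were scored for ulceration on a scale where 1 is an apparently normal stomach and 2 is pinpoint ulcers only.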

Rattus norvegicus [7] = assay: Antiinflammatory activity was determined by measuring adjuvant-induced arthritis in rats using preventive method; Range is 0.2~0.3 (dose administered daily twice ); type: functional; how it was run: as §2
Rattus norvegicus [8] = assay: Antiinflammatory activity was determined by measuring adjuvant-induced arthritis in rats using therapeutic method; (dose administered daily once); type: functional; how it was run: as §1
Rattus norvegicus [9] = assay: Antiinflammatory activity was determined by measuring adjuvant-induced arthritis in rats using therapeutic method; dose administered daily twice; type: functional; how it was run: as §1
Rattus norvegicus [10] = assay: Antiinflammatory activity was determined by measuring adjuvant-induced arthritis in rats using preventive method; dose administered daily twice; type: functional; how it was run: as §2
Rattus norvegicus [11] = assay: Ability of compound to cause gastric ulcerogenicity was determined in rats at 5 mg/kg when administered daily once; type: functional, Stomach; how it was run: as §3
Rattus norvegicus [12] = assay: Antiinflammatory activity was determined by measuring adjuvant-induced arthritis in rats using preventive method; dose administered daily once; type: functional; how it was run: as §2
Rattus norvegicus [13] = assay: Ability of compound to cause gastric ulcerogenicity was determined in rats at 5 mg/kg; type: functional, Stomach; how it was run: as §3

IC50 [1] [nM]	IC50 [2] [nM]	Compound	inhibition in vivo at 3 mg/kg (Rattus norvegicus [3]) [%]	also measured
29100	1460	CC1(C)OC(c2ccc(S(C)(=O)=O)cc2)=C(c2cccnc2)C1=O	–	–
178	23.3	CC1(C)OC(c2ccc(S(N)(=O)=O)cc2)=C(c2ccccc2)C1=O	–	–
47000	70.5	CCC1(C)OC(c2ccc(S(C)(=O)=O)cc2)=C(c2cc(Cl)cc(Cl)c2)C1=O (stereo unspecified)	–	–
7570	–	Cc1cccc(C2=C(c3ccc(S(C)(=O)=O)cc3)OC3(CCCCC3)C2=O)c1	–	–
–	–	CCC1(C)OC(c2ccc(S(C)(=O)=O)cc2)=C(c2cccc(Cl)c2)C1=O (stereo unspecified)	23	–
–	–	Cn1cc(C2=C(c3ccc(S(N)(=O)=O)cc3)OC(C)(C)C2=O)cn1	29	–
5010	18.5	CC1(C)OC(c2ccc(S(N)(=O)=O)cc2)=C(c2ccc(F)c(F)c2)C1=O	–	–
–	–	CC1(C)OC(c2ccc(S(N)(=O)=O)cc2F)=C(c2cc(F)cc(F)c2)C1=O	32	–
7600	760	CC1(C)OC(c2ccc(S(C)(=O)=O)cc2)=C(c2ccc(F)c(Cl)c2)C1=O	31	–
55300	–	CC1(C)OC(c2ccc(S(N)(=O)=O)cc2F)=C(c2ccccc2)C1=O	–	–
–	–	Cc1cccc(C2=C(c3ccc(S(C)(=O)=O)cc3)OC3(CCCC3)C2=O)c1	26	–
–	–	CC1(C)OC(c2ccc(S(C)(=O)=O)cc2)=C(c2cccc(Cl)c2)C1=O	16	–
71.2	71.2	CC1(C)OC(c2ccc(S(C)(=O)=O)cc2)=C(c2ccc(Br)cc2)C1=O	–	–
–	–	CC1(C)OC(c2ccc(S(N)(=O)=O)c(F)c2)=C(c2cccc(F)c2)C1=O	27	–
26100	5230	CS(=O)(=O)c1ccc(C2=C(c3ccccc3)C(=O)C3(CCCCC3)O2)cc1	–	–
–	–	CC1(C)OC(c2ccc(S(N)(=O)=O)c(F)c2)=C(c2cc(F)cc(F)c2)C1=O	31	–
–	–	CC1(C)OC(c2ccc(S(C)(=O)=O)c(F)c2)=C(c2cccc(Cl)c2)C1=O	28	–
–	–	CC1(C)OC(c2ccc(S(C)(=O)=O)c(F)c2)=C(c2cc(F)cc(F)c2)C1=O	–	ED50 (Rattus norvegicus [4]): > 0.1 mg/kg/day
23600	–	CCC1(C)OC(c2ccc(S(C)(=O)=O)cc2)=C(c2cccc(C(F)(F)F)c2)C1=O (stereo unspecified)	–	–
13700	343	CC1(C)OC(c2ccc(S(N)(=O)=O)cc2)=C(c2ccsc2)C1=O	–	–

IC50 [1] [nM]	IC50 [2] [nM]	Compound	inhibition in vivo at 3 mg/kg (Rattus norvegicus [3]) [%]	also measured
675	33.7	CC(=O)c1ccc(C2=C(c3ccc(S(N)(=O)=O)cc3)OC(C)(C)C2=O)cc1	26	–
1990	26.7	CC1(C)OC(c2ccc(S(N)(=O)=O)cc2)=C(c2cccc(C(F)(F)F)c2)C1=O	–	–
86600	1440	Cn1cc(C2=C(c3ccc(S(C)(=O)=O)cc3)OC(C)(C)C2=O)cn1	36	ED50 (Rattus norvegicus [4]): ~0.3 mg/kg/day
–	–	CCCCc1ccc(C2=C(c3ccc(S(C)(=O)=O)cc3)OC(C)(C)C2=O)cc1	8	–
–	–	CC(=O)c1ccc(C2=C(c3ccc(S(C)(=O)=O)cc3)OC(C)(C)C2=O)cc1	–	ED50 (Rattus norvegicus [5]): 0.1 mg/kg/day
7760	7760	CS(=O)(=O)c1ccc(C2=C(c3cccc(F)c3)C(=O)C3(CCCC3)O2)cc1	–	–
81000	13500	CCC1(CC)OC(c2ccc(S(C)(=O)=O)cc2)=C(c2ccccc2)C1=O	–	–
26000	1300	CCC1(CC)OC(c2ccc(S(C)(=O)=O)cc2)=C(c2cccc(C)c2)C1=O	–	–
–	–	CC1(C)OC(c2ccc(S(N)(=O)=O)cc2)=C(c2cccc(Cl)c2)C1=O	39	ED50 (Rattus norvegicus [4]): 0.03 mg/kg/day
–	–	CC1(C)OC(c2ccc(S(C)(=O)=O)cc2)=C(c2cccc(F)c2)C1=O	36	Activity (Rattus norvegicus [6]): 1.8; ED50 (Rattus norvegicus [7]): 0.3 mg/kg/day; ED50 (Rattus norvegicus [8]): 0.07 mg/kg/day
–	–	CC1(C)OC(c2ccc(S(C)(=O)=O)cc2)=C(c2cc(F)cc(F)c2)C1=O	34	Activity (Rattus norvegicus [6]): 1.8
–	–	CC(=O)c1cccc(C2=C(c3ccc(S(C)(=O)=O)cc3)OC(C)(C)C2=O)c1	22	–
–	–	CC1(C)OC(c2ccc(S(C)(=O)=O)cc2)=C(c2cccc(C(F)(F)F)c2)C1=O	31	–
–	–	Cc1ccc(-c2cc(C(F)(F)F)nn2-c2ccc(S(N)(=O)=O)cc2)cc1 [CELECOXIB]	34	ED50 (Rattus norvegicus [9]): 0.37 mg/kg/day
–	–	Cc1ccc(-c2ncc(Cl)cc2-c2ccc(S(C)(=O)=O)cc2)cn1 [ETORICOXIB]	–	ED50 (Rattus norvegicus [10]): 0.7 mg/kg/day
–	–	COc1ccc2c(c1)c(CC(=O)O)c(C)n2C(=O)c1ccc(Cl)cc1 [INDOMETHACIN]	45	Activity (Rattus norvegicus [11]): 3.5
–	–	Cc1cnc(NC(=O)C2=C(O)c3ccccc3S(=O)(=O)N2C)s1 [MELOXICAM]	–	ED50 (Rattus norvegicus [12]): 0.28 mg/kg/day
830	8.3	CC1(C)OC(c2ccc(S(N)(=O)=O)cc2)=C(c2cccc(F)c2)C1=O [POLMACOXIB]	47	Activity (Rattus norvegicus [13]): 1.5; ED50 (Rattus norvegicus [10]): 0.1 mg/kg/day; ED50 (Rattus norvegicus [4]): 0.02 mg/kg/day; ED50 (Rattus norvegicus [9]): 0.01 mg/kg/day
–	–	CS(=O)(=O)c1ccc(C2=C(c3ccccc3)C(=O)OC2)cc1 [ROFECOXIB]	–	ED50 (Rattus norvegicus [10]): 0.74 mg/kg/day
–	–	Cc1onc(-c2ccccc2)c1-c1ccc(S(N)(=O)=O)cc1 [VALDECOXIB]	–	ED50 (Rattus norvegicus [9]): 0.032 mg/kg/day
